Assay [1] addresses T1, Polyunsaturated fatty acid 5-lipoxygenase (Homo sapiens, UniProt P09917).
T1 sequence (P09917 whole entry): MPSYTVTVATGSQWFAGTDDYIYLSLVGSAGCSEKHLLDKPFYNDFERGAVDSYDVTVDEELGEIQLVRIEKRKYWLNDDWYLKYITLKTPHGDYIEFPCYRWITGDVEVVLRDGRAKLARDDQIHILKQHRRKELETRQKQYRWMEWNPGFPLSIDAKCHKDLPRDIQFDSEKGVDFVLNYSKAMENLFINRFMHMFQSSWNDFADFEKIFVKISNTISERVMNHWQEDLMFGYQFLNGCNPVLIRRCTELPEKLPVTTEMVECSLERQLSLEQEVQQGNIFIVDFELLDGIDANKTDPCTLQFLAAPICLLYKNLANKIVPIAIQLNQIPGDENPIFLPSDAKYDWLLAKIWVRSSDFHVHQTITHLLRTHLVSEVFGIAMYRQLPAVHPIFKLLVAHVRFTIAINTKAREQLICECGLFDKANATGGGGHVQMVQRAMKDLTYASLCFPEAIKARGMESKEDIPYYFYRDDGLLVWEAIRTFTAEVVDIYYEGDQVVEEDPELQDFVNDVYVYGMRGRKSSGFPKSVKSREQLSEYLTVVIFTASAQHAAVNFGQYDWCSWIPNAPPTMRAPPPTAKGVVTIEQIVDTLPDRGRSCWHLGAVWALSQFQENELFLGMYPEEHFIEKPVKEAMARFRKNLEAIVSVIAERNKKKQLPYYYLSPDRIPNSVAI
Kind of assay: Inhibition of 5-LO in human polymorphonuclear leukocytes preincubated for 10 mins followed by addition of arachidonic acid as substrate measured after 10 mins by HPLC method. In kind it is cell-based.

Assay [2] concerns the target T1, Polyunsaturated fatty acid 5-lipoxygenase. Kind of assay: Inhibition of recombinant human 5-LO expressed in Escherichia coli MV1190 cells preincubated for 10 mins followed by addition of arachidonic acid as substrate measured after 10 mins by RP-HPLC method. In outline: (§1)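 Recombinant human 5-LO expressed at 27 °C in E. coli MV1190 and partially purified from the 40000g supernatant on ATP-agarose. Enzyme taken up in PBS with 1 mM EDTA plus 1 mM ATP and preincubated with compound on ice 10 min. After 30 s at 37 °C, 2 mM CaCl2 and 20 μM AA added for 10 min. Stopped with methanol, products measured by RP-HPLC. Mean ± SEM, 3–4 experiments.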

The target of assay [3] is T2, Polyunsaturated fatty acid 5-lipoxygenase (Homo sapiens) (UniProt P09917).
T2 sequence (whole entry): T1 sequence (P09917 whole entry)
Description: Inhibition of recombinant human 5-LO expressed in Escherichia coli MV1190 cells assessed as residual activity preincubated for 10 mins followed by addition of arachidonic acid as substrate measured after 10 mins by RP-HPLC method relative to control. In short, it runs like this: as §1

The target of assay [4] is T2, Polyunsaturated fatty acid 5-lipoxygenase (Homo sapiens). Kind of assay: Inhibition of 5-LO in human polymorphonuclear leukocytes assessed as residual activity at 10 uM preincubated for 10 mins followed by addition of arachidonic acid as substrate measured after 10 mins by HPLC method relative to control. In kind it is cell-based.
The target of assay [5] is T3, Prostaglandin E synthase (Homo sapiens) (UniProt O14684).
T3 sequence (whole entry): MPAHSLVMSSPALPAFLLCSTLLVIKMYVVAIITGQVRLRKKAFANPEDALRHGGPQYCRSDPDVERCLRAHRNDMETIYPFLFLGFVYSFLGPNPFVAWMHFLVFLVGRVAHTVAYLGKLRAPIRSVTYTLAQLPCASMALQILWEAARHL
Kind of assay: Inhibition of mPGES-1 in microsomes of IL1-beta induced human A549 cells assessed as PGE2 formation by measuring enzyme residual activity at 10 uM preincubated for 15 mins followed by addition of PGH2 as substrate measured after 1 min by RP-HPLC method relative to control. In short, it runs like this:
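Microsomes from A549 cells stimulated with IL-1β (1 ng/mL) for 48 h, diluted in 0.1 M potassium phosphate pH 7.4 with 2.5 mM glutathione. Compound or vehicle added for 15 min at 4 °C, then 20 μM PGH2 for 1 min at 4 °C. Stopped with FeCl2/citric acid containing 11β-PGE2. PGE2 measured by solid-phase extraction and RP-HPLC. Residual activity as % of control, mean ± SEM, 3–4 experiments.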

What is called IC50 is the concentration that gives 50% inhibition. With `COc1cc2c(c(O)c1C(=O)/C=C/c1ccc(O)cc1)C=CC(C)(C)O2` [XANTHOHUMOL C], the half-inhibitory concentration (IC50) in assay [1] (read-out: IC50) and in assay [2] (read-out: IC50) was over 10 µM throughout. Also, the Activity stood at 58% in assay [3], 56.8% in assay [4] and 35.3% in assay [5].
Consider `CC(C)=CCc1c(O)cc(O)c2c1O[C@H](c1ccc(O)cc1)CC2=O`, for which the half-maximal inhibitory concentration (IC50) in assay [1] (read-out: IC50) and in assay [2] (read-out: IC50) was over 10 µM each time. The Activity in assay [3] came out at 66.7%; in assay [4] it was 87.5%; in assay [5] it was 56.5%.
`CC(C)=CCC1=C(O)[C@](O)(CC=C(C)C)C(=O)C(C(=O)CC(C)C)=C1O`: the half-maximal inhibitory concentration (IC50) in assay [1] (read-out: IC50) is over 10 µM; in assay [2] (read-out: IC50), 9.3 µM. Further, the Activity in assay [4] was 63.1%; in assay [5], 49.7%.
In the case of `COc1cc(O)c(CC=C(C)C)c(O)c1C(=O)/C=C/c1ccc(O)cc1` [XANTHOHUMOL], the IC50 worked out at 2.9 µM in assay [1] (read-out: IC50) and 2.1 µM in assay [2] (read-out: IC50). The Activity in assay [5] came out at 32.3%.
`CC(C)=CCC1(O)C(=O)C(CC=C(C)C)(CC=C(C)C)C(=O)C(C(=O)C(C)C)=C1O` (stereo not drawn): the figures for the IC50 in assay [1] (read-out: IC50) and in assay [2] (read-out: IC50) were over 10 µM and 5.9 µM, respectively. Also, the figures for the Activity in assay [4] and in assay [5] were 57.5% and 32.8%, respectively.
In the case of `CC(C)=CCC1=C2O[C@@H](C(C)(C)O)C[C@@]2(O)C(=O)C(C(=O)CC(C)C)=C1O`, the IC50 result in assay [1] was “Not Active”; in assay [2] (read-out: IC50), over 10 µM. Also, the Activity is 90.8% in assay [3] and 52.7% in assay [5].
For `CC(C)=CCc1c(O)cc(O)c(-c2c(O)cc(O)c(CC=C(C)C)c2O)c1O`, the IC50 entry in assay [1] and in assay [2] was “Not Active” each time. The Activity in assay [5] came to 40.2%.

The record behind these values is ChEMBL document CHEMBL3813661, “Humudifucol and Bioactive Prenylated Polyphenols from Hops (Humulus lupulus cv. "Cascade")” (J Nat Prod, 2016).
